{"data": "Measurements from different studies", "target": "Serine/threonine-protein kinase ICK (CILK1, Homo sapiens, UniProt Q9UPZ9)", "Residues used in one study (Q9UPZ9 1-632)": "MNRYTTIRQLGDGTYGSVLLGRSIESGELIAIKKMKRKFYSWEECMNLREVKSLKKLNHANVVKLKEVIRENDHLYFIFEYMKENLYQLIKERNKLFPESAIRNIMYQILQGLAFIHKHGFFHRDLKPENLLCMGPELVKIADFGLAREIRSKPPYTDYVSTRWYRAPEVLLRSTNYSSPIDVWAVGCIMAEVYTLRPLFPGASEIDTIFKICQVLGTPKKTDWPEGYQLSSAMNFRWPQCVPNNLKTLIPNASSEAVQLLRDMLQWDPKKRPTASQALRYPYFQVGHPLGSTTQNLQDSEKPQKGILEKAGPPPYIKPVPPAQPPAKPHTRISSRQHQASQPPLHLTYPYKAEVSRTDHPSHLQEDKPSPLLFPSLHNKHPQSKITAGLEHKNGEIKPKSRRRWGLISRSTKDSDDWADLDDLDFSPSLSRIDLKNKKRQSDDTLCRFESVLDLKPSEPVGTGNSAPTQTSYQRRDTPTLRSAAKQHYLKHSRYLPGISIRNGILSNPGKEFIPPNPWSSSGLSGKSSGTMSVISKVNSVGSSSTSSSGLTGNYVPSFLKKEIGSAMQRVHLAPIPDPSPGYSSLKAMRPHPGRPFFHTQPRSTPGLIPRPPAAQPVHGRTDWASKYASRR", "note": "Each line is one published result; the experiments were not run side by side."}
{"Compound": "O=C(Nc1c[nH]nc1C(=O)NC1CCNCC1)c1cc(F)cc(F)c1", "assay": "binding, competition with immobilised ligand", "setting": "1 µM", "remaining binding": "84%"}
{"Compound": "O=C(Nc1cccnn1)N1CCC(=Cc2cccc(Oc3ccc(C(F)(F)F)cn3)c2)CC1", "assay": "cell-free assay, competition with immobilised ligand", "setting": "1 µM", "remaining binding": "91%"}
{"Compound": "CN(C)c1nccc(-c2cnn3ncccc23)n1", "assay": "binding", "setting": "1 µM", "remaining binding": "91%"}
{"Compound": "O=C(NCCCN1CCOCC1)c1ccc(Nc2ncc(Cl)c(-c3ccc(Cl)s3)n2)cc1", "assay": "binding, competition with immobilised ligand", "setting": "1 µM", "remaining binding": "62%"}
{"Compound": "CN(C)c1ncc(F)c(-c2cnn3ncccc23)n1", "assay": "binding", "setting": "1 µM", "remaining binding": "89%"}
{"Compound": "O=C(c1ccc(Nc2nccc(-c3cc4ccccc4s3)n2)cc1)N1CCC(N2CCCC2)CC1", "assay": "binding, competition with immobilised ligand", "setting": "1 µM", "remaining binding": "74%"}
{"Compound": "c1cncc(-c2cccc(Nc3nccc(NC4CCCCC4)n3)c2)c1", "assay": "binding, competition with immobilised ligand", "setting": "10 µM", "remaining binding": "50%"}
{"Compound": "O=C(c1ccc(Nc2ncc(Cl)c(-c3cc4ccccc4s3)n2)cc1)N1CCC(N2CCCC2)CC1", "assay": "binding, competition with immobilised ligand", "setting": "1 µM", "remaining binding": "57%"}
{"Compound": "Nc1ncc2c(n1)-c1c([nH]c3ccc(C#CC4CC4)cc13)CCCC2", "assay": "binding, competition with immobilised ligand", "setting": "1 µM", "remaining binding": "98%"}
{"Compound": "Cc1c(NC(=O)c2cc(C(N)=O)nc3cc(F)ccc23)c(C(F)(F)F)nn1Cc1ccc(C(C)(C)C)cc1", "assay": "cell-free assay, competition with immobilised ligand", "setting": "1 µM", "remaining binding": "61%"}
{"Compound": "CC1CCCN1c1nccc(-c2cnn3ncccc23)n1 (stereo not drawn)", "assay": "binding", "setting": "1 µM", "remaining binding": "100%"}
{"Compound": "CN([C@@H]1CCc2c(CC(=O)O)c3ccccc3n2C1)S(=O)(=O)c1ccc(F)cc1", "assay": "cell-free assay, competition with immobilised ligand", "setting": "1 µM", "remaining binding": "100%"}
{"Compound": "N[C@H]1CCN(c2nccc(-c3cnn4ncccc34)n2)C1", "assay": "binding", "setting": "1 µM", "remaining binding": "100%"}
{"Compound": "C=CC(=O)N1CCC(C(=O)NCC(=O)N2CCN(c3nc(-c4cnc(N)nc4C(F)F)nc(N4CCOCC4)n3)CC2)CC1", "assay": "binding, competition with immobilised ligand", "setting": "1 µM", "remaining binding": "95%"}
{"Compound": "C[C@H]1CCN(c2nccc(-c3cnn4ncccc34)n2)C1", "assay": "binding", "setting": "1 µM", "remaining binding": "64%"}
{"Compound": "CCOCCn1cc(C(=O)Nc2ccc(-n3nc(-c4cccnc4)cc3C(F)(F)F)cn2)ccc1=O", "assay": "cell-free assay, competition with immobilised ligand", "setting": "1 µM", "remaining binding": "99%"}
{"Compound": "CN(CCCC(F)(F)F)c1nccc(-c2cnn3ncccc23)n1", "assay": "binding", "setting": "1 µM", "remaining binding": "100%"}
{"Compound": "CNCc1ccccc1-c1csc([C@H](C)Nc2nc(C)nc3cc(OC)c(OC)cc23)c1", "assay": "cell-free assay, competition with immobilised ligand", "setting": "1 µM", "remaining binding": "86%"}
{"Compound": "CNC(=O)[C@@H]1CC[C@@H](n2c(-c3ccc4cnccc4c3)nc3ccc(C(=O)NCc4cccc(C(N)=O)c4)cc32)C1", "assay": "binding, competition with immobilised ligand", "setting": "1 µM", "remaining binding": "100%"}
{"Compound": "CNC(=O)Nc1ccc2c(c1)[C@@]1(CC2)OC(=O)N(CC(=O)N(Cc2ccc(F)cc2)[C@@H](C)C(F)(F)F)C1=O", "assay": "binding, competition with immobilised ligand", "setting": "1 µM", "remaining binding": "67%"}
{"Compound": "COc1cnc(Nc2cccc(S(N)(=O)=O)c2)nc1N1CCN(c2ccccc2)CC1", "assay": "binding, competition with immobilised ligand", "setting": "1 µM", "remaining binding": "72%"}
